Source: ChEMBL document CHEMBL4118097, “Selective Inhibitors of Dual Leucine Zipper Kinase (DLK, MAP3K12) with Activity in a Model of Alzheimer's Disease” (J Med Chem, 2017)
pIC50, pKd: −log10 of the molar value.

Tests used:
[1] = biological target: T1, Mitogen-activated protein kinase kinase kinase 12 (Homo sapiens, UniProt Q12852); assay: Binding affinity to full length wild type human DLK (M1 to P859 residues) expressed in mammalian cells by KINOMEscan assay; format: cell-based
T1 sequence (Q12852 whole entry): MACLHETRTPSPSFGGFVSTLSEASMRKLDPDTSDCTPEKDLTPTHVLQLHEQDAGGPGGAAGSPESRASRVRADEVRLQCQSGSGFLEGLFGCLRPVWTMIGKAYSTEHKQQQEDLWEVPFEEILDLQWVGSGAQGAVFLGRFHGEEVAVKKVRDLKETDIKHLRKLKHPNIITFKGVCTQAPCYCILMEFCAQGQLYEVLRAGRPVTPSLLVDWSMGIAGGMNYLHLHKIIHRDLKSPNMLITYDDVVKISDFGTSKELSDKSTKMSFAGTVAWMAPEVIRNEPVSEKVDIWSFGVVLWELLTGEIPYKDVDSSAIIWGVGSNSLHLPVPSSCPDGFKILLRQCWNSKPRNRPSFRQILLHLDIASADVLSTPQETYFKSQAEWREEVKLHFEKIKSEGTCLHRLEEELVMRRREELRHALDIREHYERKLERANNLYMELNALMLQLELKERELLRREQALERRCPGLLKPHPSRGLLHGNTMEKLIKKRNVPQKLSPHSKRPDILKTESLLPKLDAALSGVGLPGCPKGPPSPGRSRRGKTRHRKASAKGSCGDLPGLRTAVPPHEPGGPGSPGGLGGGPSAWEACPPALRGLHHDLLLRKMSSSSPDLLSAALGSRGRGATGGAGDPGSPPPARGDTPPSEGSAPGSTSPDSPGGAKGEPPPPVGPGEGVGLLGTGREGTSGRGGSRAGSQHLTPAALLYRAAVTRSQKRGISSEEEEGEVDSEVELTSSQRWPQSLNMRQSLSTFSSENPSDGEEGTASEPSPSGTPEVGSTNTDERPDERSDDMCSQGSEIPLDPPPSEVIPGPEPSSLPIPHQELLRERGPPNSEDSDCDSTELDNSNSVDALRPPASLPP
Summary of the method: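 Binding measured in an outsourced KINOMEscan profiling service, run alongside the homologous kinase LZK; the value is reported as a dissociation constant (Kd).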

[2] = biological target: Death-associated protein kinase 1 (Homo sapiens) (UniProt P53355); assay: Inhibition of recombinant N-terminal GST-tagged human DAPK1 (1 to 363 residues) expressed in baculovirus expression system at 1 uM by FRET assay relative to control
Summary of the method: (§1)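 Single-concentration screen at 1 μM in Life Technologies SelectScreen, across a 220-kinase panel. Z′-LYTE format measures phosphorylation of a labeled peptide by FRET. Results are reported as percent inhibition.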

[3] = biological target: CDK8/Cyclin C (Homo sapiens) (UniProt P49336+P24863); assay: Inhibition of recombinant full length His-tagged human CDK8/CyclinC expressed in baculovirus expression system at 1 uM by FRET assay relative to control
[4] = biological target: Serine/threonine-protein kinase BRSK1 (Homo sapiens) (UniProt Q8TDC3); assay: Inhibition of recombinant full length GST-tagged human BrSK1 expressed in baculovirus expression system at 1 uM by FRET assay relative to control; summary of the method: as §1
[5] = biological target: Interleukin-1 receptor-associated kinase 1 (Homo sapiens) (UniProt P51617); assay: Inhibition of recombinant GST-tagged human IRAK1 (194 to 712 residues) expressed in baculovirus expression system at 1 uM by FRET relative to control
Summary of the method: (§2)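 Single-point screen at 1 μM compound in a 220-kinase panel run by Life Technologies (SelectScreen). Z′-LYTE format: phosphorylation of a labeled peptide substrate read by FRET. Values are reported as percent inhibition.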

[6] = biological target: Homeodomain-interacting protein kinase 1 (Homo sapiens) (UniProt Q86Z02); assay: Inhibition of recombinant GST-tagged human HIPK1 catalytic domain expressed in baculovirus expression system at 1 uM by FRET relative to control; summary of the method: as §2
[7] = biological target: G protein-coupled receptor kinase 6 (Homo sapiens) (UniProt P43250); assay: Inhibition of recombinant full length GST-tagged human GRK6 expressed in baculovirus expression system at 1 uM by FRET relative to control; summary of the method: as §1
[8] = biological target: G protein-coupled receptor kinase 3 (Homo sapiens) (UniProt P35626); assay: Inhibition of recombinant full length GST-tagged human GRK3 expressed in baculovirus expression system at 1 uM by FRET relative to control; summary of the method: as §1
[9] = biological target: Receptor tyrosine-protein kinase erbB-4 (Homo sapiens) (UniProt Q15303); assay: Inhibition of recombinant N-terminal GST-tagged human ErbB4 cytoplasmic domain expressed in baculovirus expression system at 1 uM by FRET assay relative to control; summary of the method: as §1
[10] = biological target: Mitogen-activated protein kinase 14 (Homo sapiens) (UniProt Q16539); assay: Inhibition of recombinant full length GST-tagged human p38alpha expressed in Escherichia coli at 1 uM by FRET assay relative to control
[11] = biological target: Dual specificity mitogen-activated protein kinase kinase 6 (Homo sapiens) (UniProt P52564); assay: Inhibition of recombinant human full length His-tagged MKK6 expressed in baculovirus at 1 uM by FRET assay relative to control
[12] = biological target: Serine/threonine-protein kinase TBK1 (Homo sapiens) (UniProt Q9UHD2); assay: Inhibition of recombinant full length GST-tagged human TBK1 expressed in insect cells at 1 uM by FRET assay relative to control; summary of the method: as §1
[13] = biological target: Serine/threonine-protein kinase Sgk3 (Homo sapiens) (UniProt Q96BR1); assay: Inhibition of recombinant full length GST-tagged human SGK3 catalytic domain (87 to 496 residues) expressed in baculovirus expression system at 1 uM by FRET assay relative to control; summary of the method: as §1
[14] = biological target: Rho-associated protein kinase 1 (Homo sapiens) (UniProt Q13464); assay: Inhibition of recombinant N-terminal GST-tagged human ROCK1 catalytic domain (1 to 535 residues) expressed in baculovirus expression system at 1 uM by FRET assay relative to control; summary of the method: as §1
[15] = biological target: Serine/threonine-protein kinase N1 (Homo sapiens) (UniProt Q16512); assay: Inhibition of full length recombinant GST-tagged human PRK1 expressed in baculovirus expression system at 1 uM by FRET assay relative to control
[16] = biological target: Receptor-type tyrosine-protein kinase FLT3 (Homo sapiens, UniProt P36888); assay: Inhibition of recombinant His-tagged human FLT3 cytoplasmic domain expressed in baculovirus expression system by FRET assay
[17] = biological target: Mitogen-activated protein kinase kinase kinase 10 (Homo sapiens, UniProt Q02779); assay: Inhibition of recombinant human full length GST-tagged MLK2 expressed in baculovirus expression system by FRET assay
[18] = biological target: Adenosine receptor A1 (Homo sapiens) (UniProt P30542); assay: Binding affinity to recombinant human A1 adenosine receptor at 10 uM relative to control
Summary of the method: (§3)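 Broad radioligand-binding and enzyme screening panel covering 42 targets (biogenic amine and neuropeptide receptors, ion channels, neurotransmitter transporters, acetylcholinesterase). Single test concentration of 10 μM. Results expressed as binding relative to control, with a hit defined as >50% of control.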

[19] = biological target: 5-hydroxytryptamine receptor 2B (Homo sapiens) (UniProt P41595); assay: Binding affinity to 5HT2B receptor (unknown origin) receptor at 10 uM relative to control; summary of the method: as §3
Sequence of 5-hydroxytryptamine receptor 2B (Homo sapiens) (P41595 whole entry): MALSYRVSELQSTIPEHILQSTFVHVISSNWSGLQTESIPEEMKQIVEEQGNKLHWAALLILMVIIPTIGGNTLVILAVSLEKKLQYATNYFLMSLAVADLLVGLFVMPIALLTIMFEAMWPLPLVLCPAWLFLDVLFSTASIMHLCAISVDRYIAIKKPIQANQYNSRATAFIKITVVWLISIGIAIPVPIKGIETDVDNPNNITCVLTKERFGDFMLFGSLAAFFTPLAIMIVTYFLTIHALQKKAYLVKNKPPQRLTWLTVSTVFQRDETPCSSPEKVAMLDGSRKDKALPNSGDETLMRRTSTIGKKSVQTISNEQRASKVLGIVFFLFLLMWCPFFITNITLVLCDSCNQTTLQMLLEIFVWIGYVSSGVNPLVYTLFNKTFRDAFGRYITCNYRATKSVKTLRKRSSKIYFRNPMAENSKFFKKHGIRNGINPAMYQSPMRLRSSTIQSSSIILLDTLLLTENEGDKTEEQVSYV

Sequence of Mitogen-activated protein kinase 14 (Homo sapiens) (Q16539 whole entry): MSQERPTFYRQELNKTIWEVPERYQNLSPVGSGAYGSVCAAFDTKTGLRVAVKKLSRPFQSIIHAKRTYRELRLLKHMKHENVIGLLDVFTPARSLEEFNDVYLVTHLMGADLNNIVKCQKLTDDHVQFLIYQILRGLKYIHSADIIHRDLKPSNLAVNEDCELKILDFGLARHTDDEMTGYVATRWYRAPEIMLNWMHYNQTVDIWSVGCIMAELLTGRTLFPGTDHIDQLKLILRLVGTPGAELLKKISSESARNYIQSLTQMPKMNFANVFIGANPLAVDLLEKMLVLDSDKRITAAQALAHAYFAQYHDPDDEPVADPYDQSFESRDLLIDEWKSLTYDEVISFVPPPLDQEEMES
Sequence of Interleukin-1 receptor-associated kinase 1 (Homo sapiens) (P51617 whole entry, looked up, the tested form may be a part): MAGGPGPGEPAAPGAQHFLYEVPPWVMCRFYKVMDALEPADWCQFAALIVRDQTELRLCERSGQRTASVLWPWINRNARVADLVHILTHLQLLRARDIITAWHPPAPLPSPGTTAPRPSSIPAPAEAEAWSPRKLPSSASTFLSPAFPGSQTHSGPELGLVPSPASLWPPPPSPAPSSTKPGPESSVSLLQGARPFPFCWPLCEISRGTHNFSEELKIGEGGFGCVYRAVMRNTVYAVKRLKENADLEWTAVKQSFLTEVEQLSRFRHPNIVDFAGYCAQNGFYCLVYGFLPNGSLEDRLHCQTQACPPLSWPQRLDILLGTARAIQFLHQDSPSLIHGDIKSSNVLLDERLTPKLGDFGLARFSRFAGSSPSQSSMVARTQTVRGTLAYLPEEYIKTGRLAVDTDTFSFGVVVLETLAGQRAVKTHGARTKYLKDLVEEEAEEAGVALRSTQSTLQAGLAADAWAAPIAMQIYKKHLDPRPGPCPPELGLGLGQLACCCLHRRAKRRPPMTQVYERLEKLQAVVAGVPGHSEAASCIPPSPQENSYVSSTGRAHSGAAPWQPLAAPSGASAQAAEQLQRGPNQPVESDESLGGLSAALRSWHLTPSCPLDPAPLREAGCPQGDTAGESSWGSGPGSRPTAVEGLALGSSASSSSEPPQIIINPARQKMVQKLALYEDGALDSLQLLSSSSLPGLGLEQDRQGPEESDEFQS
Sequence of Dual specificity mitogen-activated protein kinase kinase 6 (Homo sapiens) (P52564 whole entry): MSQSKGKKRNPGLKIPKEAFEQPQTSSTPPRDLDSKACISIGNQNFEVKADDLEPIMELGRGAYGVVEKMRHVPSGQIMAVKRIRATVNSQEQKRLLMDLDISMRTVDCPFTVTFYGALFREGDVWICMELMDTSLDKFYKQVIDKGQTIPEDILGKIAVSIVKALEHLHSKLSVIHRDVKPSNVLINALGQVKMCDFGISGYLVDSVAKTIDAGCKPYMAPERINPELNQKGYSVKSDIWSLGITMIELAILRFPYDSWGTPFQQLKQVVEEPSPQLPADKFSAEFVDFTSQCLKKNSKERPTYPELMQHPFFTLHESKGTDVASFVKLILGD
Sequence of Serine/threonine-protein kinase BRSK1 (Homo sapiens) (Q8TDC3 whole entry, the tested form may be a part): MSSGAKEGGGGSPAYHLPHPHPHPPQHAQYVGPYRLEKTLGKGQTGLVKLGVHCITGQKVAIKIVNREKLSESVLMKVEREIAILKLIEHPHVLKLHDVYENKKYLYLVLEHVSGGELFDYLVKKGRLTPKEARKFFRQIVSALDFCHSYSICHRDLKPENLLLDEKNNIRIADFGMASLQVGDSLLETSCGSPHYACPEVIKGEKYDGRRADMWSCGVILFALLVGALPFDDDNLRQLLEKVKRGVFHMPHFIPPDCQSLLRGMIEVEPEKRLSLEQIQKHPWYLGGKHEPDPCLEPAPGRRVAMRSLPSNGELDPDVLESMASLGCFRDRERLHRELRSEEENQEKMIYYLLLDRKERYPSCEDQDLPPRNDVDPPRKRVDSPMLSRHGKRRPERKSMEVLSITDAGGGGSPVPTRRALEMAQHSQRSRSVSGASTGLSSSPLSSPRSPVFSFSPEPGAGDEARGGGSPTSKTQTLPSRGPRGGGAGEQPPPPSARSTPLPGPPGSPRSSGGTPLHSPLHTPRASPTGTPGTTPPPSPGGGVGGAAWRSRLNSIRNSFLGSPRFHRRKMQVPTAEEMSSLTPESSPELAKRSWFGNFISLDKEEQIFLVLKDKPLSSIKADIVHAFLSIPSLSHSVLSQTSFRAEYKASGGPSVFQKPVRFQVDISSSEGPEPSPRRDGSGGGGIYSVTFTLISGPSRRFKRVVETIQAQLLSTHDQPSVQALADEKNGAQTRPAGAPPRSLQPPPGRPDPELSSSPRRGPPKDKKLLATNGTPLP
Sequence of Homeodomain-interacting protein kinase 1 (Homo sapiens) (Q86Z02 whole entry, looked up, the tested form may be a part): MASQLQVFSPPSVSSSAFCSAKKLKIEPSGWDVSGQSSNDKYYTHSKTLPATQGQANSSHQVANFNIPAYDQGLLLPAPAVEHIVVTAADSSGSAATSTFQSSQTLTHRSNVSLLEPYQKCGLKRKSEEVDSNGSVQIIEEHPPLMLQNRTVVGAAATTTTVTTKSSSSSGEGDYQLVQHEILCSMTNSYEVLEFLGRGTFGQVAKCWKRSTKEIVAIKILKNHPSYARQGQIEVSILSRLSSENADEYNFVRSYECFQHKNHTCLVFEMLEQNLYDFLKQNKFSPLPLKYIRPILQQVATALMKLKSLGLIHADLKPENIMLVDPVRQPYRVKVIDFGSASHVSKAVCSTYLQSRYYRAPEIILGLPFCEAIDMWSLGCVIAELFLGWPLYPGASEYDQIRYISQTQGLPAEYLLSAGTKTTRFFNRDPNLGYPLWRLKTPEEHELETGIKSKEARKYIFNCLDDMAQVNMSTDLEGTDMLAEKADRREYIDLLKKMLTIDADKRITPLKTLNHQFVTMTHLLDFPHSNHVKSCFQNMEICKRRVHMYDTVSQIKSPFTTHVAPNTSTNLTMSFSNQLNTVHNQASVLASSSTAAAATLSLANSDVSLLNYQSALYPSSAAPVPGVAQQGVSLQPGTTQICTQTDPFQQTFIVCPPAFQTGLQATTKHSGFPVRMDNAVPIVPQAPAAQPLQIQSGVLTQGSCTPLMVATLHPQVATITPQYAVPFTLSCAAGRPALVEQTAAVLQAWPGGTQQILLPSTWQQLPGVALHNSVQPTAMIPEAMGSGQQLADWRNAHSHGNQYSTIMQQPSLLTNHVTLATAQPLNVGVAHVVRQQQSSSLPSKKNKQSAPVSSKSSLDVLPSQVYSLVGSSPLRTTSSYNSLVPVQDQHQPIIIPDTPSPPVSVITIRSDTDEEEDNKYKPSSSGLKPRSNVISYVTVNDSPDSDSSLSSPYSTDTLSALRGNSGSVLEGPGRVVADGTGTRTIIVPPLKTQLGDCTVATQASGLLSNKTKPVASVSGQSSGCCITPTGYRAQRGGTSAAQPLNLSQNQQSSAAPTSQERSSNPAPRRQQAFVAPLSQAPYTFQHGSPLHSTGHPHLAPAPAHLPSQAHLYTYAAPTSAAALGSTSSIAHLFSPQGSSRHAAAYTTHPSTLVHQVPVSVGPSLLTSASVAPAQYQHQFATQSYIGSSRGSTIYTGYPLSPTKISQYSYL
Sequence of G protein-coupled receptor kinase 3 (Homo sapiens) (P35626 whole entry, the tested form may be a part): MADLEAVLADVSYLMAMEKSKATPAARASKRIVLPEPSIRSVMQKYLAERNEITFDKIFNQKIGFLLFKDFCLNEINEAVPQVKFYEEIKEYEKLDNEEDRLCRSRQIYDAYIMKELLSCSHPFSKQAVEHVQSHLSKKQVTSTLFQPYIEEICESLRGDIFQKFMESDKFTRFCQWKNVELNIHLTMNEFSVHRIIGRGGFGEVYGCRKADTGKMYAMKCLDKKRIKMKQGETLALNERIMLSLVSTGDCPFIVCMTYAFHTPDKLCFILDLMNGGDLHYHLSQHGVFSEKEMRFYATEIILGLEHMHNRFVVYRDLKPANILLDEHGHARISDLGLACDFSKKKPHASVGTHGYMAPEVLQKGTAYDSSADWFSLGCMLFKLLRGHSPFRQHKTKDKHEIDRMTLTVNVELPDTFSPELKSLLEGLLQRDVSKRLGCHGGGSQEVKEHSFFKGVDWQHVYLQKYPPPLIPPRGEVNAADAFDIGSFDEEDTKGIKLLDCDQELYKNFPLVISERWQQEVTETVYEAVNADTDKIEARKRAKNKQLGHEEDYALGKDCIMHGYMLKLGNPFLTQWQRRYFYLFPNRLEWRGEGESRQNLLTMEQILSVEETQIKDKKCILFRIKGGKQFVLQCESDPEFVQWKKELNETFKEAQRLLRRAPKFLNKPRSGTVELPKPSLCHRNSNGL
Sequence of Adenosine receptor A1 (Homo sapiens) (P30542 whole entry): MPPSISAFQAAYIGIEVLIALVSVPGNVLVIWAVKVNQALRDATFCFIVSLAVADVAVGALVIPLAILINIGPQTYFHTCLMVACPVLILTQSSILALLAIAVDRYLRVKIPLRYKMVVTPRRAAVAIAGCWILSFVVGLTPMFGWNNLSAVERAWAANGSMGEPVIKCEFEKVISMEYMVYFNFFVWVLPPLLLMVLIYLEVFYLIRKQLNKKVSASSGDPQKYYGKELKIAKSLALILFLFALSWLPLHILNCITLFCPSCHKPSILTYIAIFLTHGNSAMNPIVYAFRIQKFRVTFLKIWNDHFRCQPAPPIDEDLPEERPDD

CC(C)n1nc(-c2cnc(N)c(OC(F)(F)F)c2)cc1[C@H]1[C@@H]2CN(C3COC3)C[C@@H]21
pKd [1]: 7.96 | inhibition [2]: -5.1% | inhibition [3]: 9.9% | inhibition [4]: 5.8% | inhibition [5]: 8% | inhibition [6]: 8.6% | inhibition [7]: 2.5% | inhibition [8]: -2.3% | inhibition [9]: 2.5% | inhibition [10]: 1.1% | inhibition [11]: 10.6% | inhibition [12]: 9.4% | inhibition [13]: 6.1% | inhibition [14]: 8.8% | inhibition [15]: 5.3% | pIC50 [16]: 6.15 | pIC50 [17]: 5.10 | Activity [18]: > 50% | Activity [19]: > 50%

Nc1ncc(-c2cc([C@H]3[C@@H]4CN(C5COC5)C[C@@H]43)n(CC3CC3)n2)cc1C(F)(F)F
pKd [1]: 8.29 | inhibition [2]: 14% | inhibition [3]: 2.4% | inhibition [4]: -0.3% | inhibition [5]: -6.1% | inhibition [6]: 3.8% | inhibition [7]: -4.2% | inhibition [8]: 0.5% | inhibition [9]: 5.3% | inhibition [10]: 5.8% | inhibition [11]: -0.9% | inhibition [12]: 5.3% | inhibition [13]: -0.1% | inhibition [14]: -7.4% | inhibition [15]: -8% | pIC50 [16]: 6.62 | pIC50 [17]: 5.29 | Activity [18]: > 50% | Activity [19]: > 50%
